Experimental data as given in ChEMBL document CHEMBL3627647, “Antibacterial properties of 3-(phenylsulfonyl)-2-pyrazinecarbonitrile” (Bioorg Med Chem Lett, 2015).
≈ marks a conversion by molar mass, not a printed value. Calls of active or inactive are those of the source. The rule behind the calls is not given here. Peptide text beside a SMILES is read from it. * marks the point of attachment. βNA = c1ccc2cc(N*)ccc2c1

What was measured:
Pseudomonas aeruginosa [1] = assay: Antibacterial activity against Pseudomonas aeruginosa PA14 after overnight incubation by broth microdilution method; format: functional
Enterobacter sp. [2] = assay: Antibacterial activity against Enterobacter sp. KCTC 2625 after overnight incubation by broth microdilution method; format: functional
Klebsiella pneumoniae [3] = assay: Antibacterial activity against Klebsiella pneumoniae ATCC 77326 after overnight incubation by broth microdilution method; format: functional
Acinetobacter baumannii [4] = assay: Antibacterial activity against Acinetobacter baumannii ATCC 17978 after overnight incubation by microplate checkerbroad assay in presence of PSPC; format: functional, organism-based
Outline: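 Checkerboard microplate growth inhibition. PSPC at final 1–64 µg/mL combined with polymyxin B at final 0.063–64 µg/mL. The lowest concentrations inhibiting growth alone and in combination were used to calculate the FIC index.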

Klebsiella pneumoniae [5] = assay: Antibacterial activity against Klebsiella pneumoniae ATCC 77326 after overnight incubation by microplate checkerbroad assay in presence of PSPC; format: functional, organism-based
Outline: (§1)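 Microplate checkerboard: PSPC at final 1–64 µg/mL crossed with polymyxin B at final 0.063–64 µg/mL; minimum growth-inhibiting concentrations alone and in combination determined and used to calculate FIC index.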

Acinetobacter baumannii [6] = assay: Antibacterial activity against Acinetobacter baumannii ATCC 17978 after overnight incubation by broth microdilution method; format: functional
[7] = Toxicity in HEK293 cells assessed as cell survival rate up to 2 ug/ml after 24 hrs by WST-1 assay relative to control; format: cell-based; details: human, read-out: Survival
Outline: (§2)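 HEK-293 cells treated with serial dilutions (1–64 µg/mL); rotenone as positive control. Viability read spectrophotometrically from conversion of WST-1 to formazan.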

HEK293 [8] = assay: Toxicity in HEK293 cells assessed as mortality rate at 4 ug/ml after 24 hrs by WST-1 assay relative to control; format: cell-based; details: human, hek293, 24 h; outline: as §2
Staphylococcus aureus [9] = assay: Bactericidal activity against methicillin-resistant Staphylococcus aureus MW2 at 40 ug/ml measured for 4 hrs by time-kill assay; format: functional
Acinetobacter baumannii [10] = assay: Antibacterial activity against Acinetobacter baumannii ATCC 17978 after overnight incubation by broth microdilution method in presence of 64 ug/ml efflux pump inhibitor PAbetaN; format: functional
Enterobacter sp. [11] = assay: Ratio of MIC for Enterobacter sp. KCTC 2625 in absence of 64 ug/ml efflux pump inhibitor PAbetaN to MIC for Enterobacter sp. KCTC 2625 in presence of 64 ug/ml efflux pump inhibitor PAbetaN; format: functional
[12] = Hemolytic activity in sheep erythrocytes at 0.063 to 64 ug/ml after 1 hr; format: ADME, cell-based, Ovis aries; details: erythrocyte
Outline: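 Sheep red blood cells exposed 1 hour to serial dilutions (0.063–64 µg/ml); Triton X-100 at 0.001–1% as positive control; hemolysis scored visually and confirmed by absorbance at 540 nm.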

HEK293 [13] = assay: Toxicity in HEK293 cells assessed as decrease in cell survival rate after 24 hrs by WST-1 assay; format: cell-based; details: human, hek293, 24 h
Outline: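 HEK-293 cells treated with serial dilutions over 1–64 µg/mL; rotenone as positive control; viability read spectrophotometrically from WST-1 conversion to formazan by viable cells.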

Klebsiella pneumoniae [14] = assay: Antibacterial activity against Klebsiella pneumoniae ATCC 77326 after overnight incubation by broth microdilution method in presence of 64 ug/ml efflux pump inhibitor PAbetaN; format: functional
Enterococcus faecium = assay: Antibacterial activity against Enterococcus faecium E007 after overnight incubation by broth microdilution method; format: functional
Staphylococcus aureus [15] = assay: (§3) Antibacterial activity against methicillin-resistant Staphylococcus aureus MW2 infected in young adult stage of Caenorhabditis elegans glp-4(bn2);sek-1 (km4) assessed as prolongation of survival after 5 days by Sytox Orange staining-based bright field microscopic analysis; format: functional; details: MW2, 120 h, read-out: MEC
Outline: (§4)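 Young adult C. elegans glp-4(bn2);sek-1(km4) co-inoculated in 384-well plates with MRSA MW2 and 2-fold serial dilutions (0.78–100 µg/mL). DMSO ≤1%; 1% DMSO was the negative control and vancomycin the positive control. Dead worms were stained with Sytox Orange and imaged with brightfield. Survival = fraction of worm area not fluorescent.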

Staphylococcus aureus [16] = assay: as §3, with “survival at 50 ug/ml” for “survival”, “analysis relative to control” for “analysis”; format: functional; details: MW2, 120 h; outline: as §4
Pseudomonas aeruginosa [17] = assay: Antibacterial activity against Pseudomonas aeruginosa PA14 after overnight incubation by broth microdilution method in presence of 64 ug/ml efflux pump inhibitor PAbetaN; format: functional
Klebsiella pneumoniae [18] = assay: Ratio of MIC for Klebsiella pneumoniae ATCC 77326 in absence of 64 ug/ml efflux pump inhibitor PAbetaN to MIC for Klebsiella pneumoniae ATCC 77326 in presence of 64 ug/ml efflux pump inhibitor PAbetaN; format: functional
Staphylococcus aureus [19] = assay: Bactericidal activity against methicillin-resistant Staphylococcus aureus MW2 after overnight incubation; format: functional
Klebsiella pneumoniae [20] = assay: Antibacterial activity against Klebsiella pneumoniae ATCC 77326 after overnight incubation by microplate checkerbroad assay in presence of polymyxin B; format: functional; outline: as §1
Acinetobacter baumannii [21] = assay: Ratio of MIC for Acinetobacter baumannii ATCC 17978 in absence of 64 ug/ml efflux pump inhibitor PAbetaN to MIC for Acinetobacter baumannii ATCC 17978 in presence of 64 ug/ml efflux pump inhibitor PAbetaN; format: functional
Caenorhabditis elegans = assay: Toxicity in Caenorhabditis elegans glp-4(bn2);sek-1 (km4) after 5 days by Sytox Orange staining-based bright field microscopic analysis; format: organism-based; details: in vivo, 120 h
Outline: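 Young adult C. elegans glp-4(bn2);sek-1(km4) co-inoculated in 384-well plates with MRSA strain MW2 and 2-fold serial dilutions (0.78–100 µg/mL), DMSO ≤1%; dead worms stained with Sytox Orange, survival from fluorescent worm area relative to total worm area.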

Staphylococcus aureus [22] = assay: as §3, with “survival at 0.78 to 25 ug/ml” for “survival”, “analysis relative to control” for “analysis”; format: functional; outline: as §4
Staphylococcus aureus [23] = assay: as §3, with “survival at 100 ug/ml” for “survival”, “analysis relative to control” for “analysis”; format: functional; details: MW2, 120 h; outline: as §4
Acinetobacter baumannii [24] = assay: Antibacterial activity against Acinetobacter baumannii ATCC 17978 after overnight incubation by microplate checkerbroad assay in presence of polymyxin B; format: functional; outline: as §1
Staphylococcus aureus [25] = assay: Ratio of MIC for methicillin-resistant Staphylococcus aureus MW2 to MEC for methicillin-resistant Staphylococcus aureus MW2 infected in young adult stage of Caenorhabditis elegans glp-4(bn2);sek-1 (km4); format: functional
Outline: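 The MW2 MIC was measured in Müller-Hinton broth. For the MEC, young adult glp-4(bn2);sek-1(km4) worms were co-inoculated with MW2 in 384-well plates with 2-fold dilutions (0.78–100 µg/mL), with DMSO at or below 1%. Dead worms were stained with Sytox Orange. Survival was taken as […] per well.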

[26] = Toxicity in HEK293 cells assessed as cell survival rate at 64 ug/ml after 24 hrs by WST-1 assay relative to control; format: cell-based; details: human, read-out: Survival; outline: as §2
Enterobacter sp. [27] = assay: Antibacterial activity against Enterobacter sp. KCTC 2625 after overnight incubation by broth microdilution method in presence of 64 ug/ml efflux pump inhibitor PAbetaN; format: functional
Staphylococcus aureus [28] = assay: Antibacterial activity against methicillin-resistant Staphylococcus aureus MW2 after overnight incubation by broth microdilution method; format: functional
Outline: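 Broth microdilution MIC against MRSA MW2 in Müller-Hinton broth.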

Staphylococcus aureus [29] = assay: Ratio of MBC to MIC for methicillin-resistant Staphylococcus aureus MW2; format: functional
Pseudomonas aeruginosa [30] = assay: Ratio of MIC for Pseudomonas aeruginosa PA14 in absence of 64 ug/ml efflux pump inhibitor PAbetaN to MIC for Pseudomonas aeruginosa PA14 in presence of 64 ug/ml efflux pump inhibitor PAbetaN; format: functional
Pseudomonas aeruginosa [31] = assay: Antibacterial activity against Pseudomonas aeruginosa PA14 assessed as growth inhibition at 64 ug/ml after overnight incubation by broth microdilution method; format: functional, organism-based
Acinetobacter baumannii [32] = assay: Antibacterial activity against Acinetobacter baumannii ATCC 17978 assessed as growth inhibition at 64 ug/ml after overnight incubation by broth microdilution method; format: functional, organism-based
Enterobacter sp. [33] = assay: Antibacterial activity against Enterobacter sp. KCTC 2625 assessed as growth inhibition at 64 ug/ml after overnight incubation by broth microdilution method; format: functional, organism-based
Klebsiella pneumoniae [34] = assay: Antibacterial activity against Klebsiella pneumoniae ATCC 77326 assessed as growth inhibition at 64 ug/ml after overnight incubation by broth microdilution method; format: functional, organism-based

Compound: POLYMYXIN B
- MIC (Pseudomonas aeruginosa [1]): 2 µg/mL
- MIC (Enterobacter sp. [2]): 32 µg/mL
- MIC (Klebsiella pneumoniae [3]): 16 µg/mL
- MIC (Acinetobacter baumannii [4]): 0.125 µg/mL
- MIC (Klebsiella pneumoniae [5]): 2 µg/mL
- MIC (Acinetobacter baumannii [6]): 0.5 µg/mL

Compound: N#Cc1nccnc1S(=O)(=O)c1ccccc1
- MIC (Pseudomonas aeruginosa [1]): > 64 µg/mL
- viability at 24 h [7]: 90%
- mortality (HEK293 [8]): 69%
- Activity (Staphylococcus aureus [9]): 100%
- MIC (Enterobacter sp. [2]): > 64 µg/mL
- MIC (Acinetobacter baumannii [10]): 4 µg/mL
- Ratio (Enterobacter sp. [11]): >8
- Activity [12]: Non-toxic
- MIC (Klebsiella pneumoniae [3]): 64 µg/mL (≈ 261 µM)
- Activity (HEK293 [13]): Dose-dependent effect
- MIC (Klebsiella pneumoniae [14]): 8 µg/mL
- MIC (Enterococcus faecium): 8 µg/mL (≈ 32.6 µM)
- minimal effective concentration (Staphylococcus aureus [15]): ≤ 0.78 µg/mL
- survival at 50 µg/mL (Staphylococcus aureus [16]): 46%
- MIC (Pseudomonas aeruginosa [17]): 16 µg/mL
- Ratio (Klebsiella pneumoniae [18]): 8
- MBC (Staphylococcus aureus [19]): 16 µg/mL (≈ 65.2 µM)
- fractional inhibitory concentration index (FICI) (Klebsiella pneumoniae [20]): 0.141
- MIC (Klebsiella pneumoniae [20]; Klebsiella pneumoniae, ATCC 77326): 1 µg/mL
- Ratio (Acinetobacter baumannii [21]): 8
- MIC (Acinetobacter baumannii [6]): 32 µg/mL (≈ 130 µM)
- Activity (Caenorhabditis elegans): Dose-dependent effect
- Survival (Staphylococcus aureus [22]): >90%
- survival at 100 µg/mL (Staphylococcus aureus [23]): 16%
- fractional inhibitory concentration index (FICI) (Acinetobacter baumannii [24]): 0.375
- MIC (Acinetobacter baumannii [24]; Acinetobacter baumannii, ATCC 17978): 4 µg/mL
- Ratio (Staphylococcus aureus [25]): >=5
- viability at 24 h, 64 ug/ml [26]: 8.5%
- MIC (Enterobacter sp. [27]): 8 µg/mL
- MIC (Staphylococcus aureus [28]): 4 µg/mL (≈ 16.3 µM)
- Ratio (Staphylococcus aureus [29]): 4
- Ratio (Pseudomonas aeruginosa [30]): >4

Compound: N=C(N)NCCC[C@H](NC(=O)[C@@H](N)Cc1ccccc1)C(=O)Nc1ccc2ccccc2c1 (H-Phe-Arg-βNA)
- growth inhibition (GI) (Pseudomonas aeruginosa [31]): inactive
- growth inhibition (GI) (Acinetobacter baumannii [32]): inactive
- growth inhibition (GI) (Enterobacter sp. [33]): inactive
- growth inhibition (GI) (Klebsiella pneumoniae [34]): inactive

Compound: N#Cc1nccnc1[S+]([O-])c1ccccc1 (stereo not drawn)
- MIC (Pseudomonas aeruginosa [1]): > 64 µg/mL
- MIC (Enterobacter sp. [2]): > 64 µg/mL
- MIC (Klebsiella pneumoniae [3]): 64 µg/mL (≈ 279 µM)
- MIC (Enterococcus faecium): 8 µg/mL (≈ 34.9 µM)
- MIC (Acinetobacter baumannii [6]): 32 µg/mL (≈ 140 µM)
- MIC (Staphylococcus aureus [28]): 4 µg/mL (≈ 17.4 µM)

Compound: N#Cc1nccnc1Sc1ccccc1
- MIC (Pseudomonas aeruginosa [1]): > 64 µg/mL
- MIC (Enterobacter sp. [2]): > 64 µg/mL
- MIC (Klebsiella pneumoniae [3]): > 64 µg/mL
- MIC (Enterococcus faecium): > 64 µg/mL
- MIC (Acinetobacter baumannii [6]): > 64 µg/mL
- MIC (Staphylococcus aureus [28]): > 64 µg/mL

Compound: CN[C@H](CC(C)C)C(=O)N[C@H]1C(=O)N[C@@H](CC(N)=O)C(=O)N[C@H]2C(=O)N[C@H]3C(=O)N[C@H](C(=O)N[C@H](C(=O)O)c4cc(O)cc(O)c4-c4cc3ccc4O)[C@H](O)c3ccc(c(Cl)c3)Oc3cc2cc(c3O[C@@H]2O[C@H](CO)[C@@H](O)[C@H](O)[C@H]2O[C@H]2C[C@](C)(N)[C@H](O)[C@H](C)O2)Oc2ccc(cc2Cl)[C@H]1O [VANCOMYCIN]
- MIC (Enterococcus faecium): 4 µg/mL (≈ 2.76 µM)
- survival at 50 µg/mL (Staphylococcus aureus [16]): > 97%
- Survival (Staphylococcus aureus [22]): >90%
- survival at 100 µg/mL (Staphylococcus aureus [23]): > 97%
